Series [1] relates to Bovine viral diarrhea virus 1. The series can be described thus: Antiviral activity against Bovine viral diarrhea virus infected in MDBK cells assessed as inhibition of virus-induced cytopathicity after 3 to 4 days by MTT assay. The series is classed as functional, organism-based. The note with it: Bovine viral diarrhea virus isolates and strains.
Series [2] deals with Vesicular stomatitis virus. Put plainly: Antiviral activity against Vesicular stomatitis virus after 2 days by plaque reduction assay. The series is classed as functional, organism-based. (Plaque reduction counts the foci of infection that form in a cell layer.)
The subject of a further series is MT4. The series can be described thus: Cytotoxicity against human MT4 cells after 96 hrs by MTT assay. The series is classed as cell-based. The note with it: mt4, 96 h. The method, boiled down: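 Exponentially growing mock-infected MT-4 seeded at 1 × 10^5 cells/mL in RPMI-1640 with 10% FCS, penicillin and streptomycin. Incubated with or without serial compound dilutions at 37 °C, 5% CO2. Viability by MTT after 96 h. CC50 = concentration reducing viability 50%.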

Series [3] in a line: Cytotoxicity against MDBK cells after 48 to 96 hrs by MTT assay. The note with it: cattle, mdbk. The series is classed as cell-based, Bos taurus. The method, boiled down:
(§1)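 Mock-infected cells in maintenance medium, MDBK at 6 × 10^5 and BHK at 1 × 10^6 cells/mL initial density, with or without serial compound dilutions. Run in parallel with antiviral assays. Viability by MTT after 48–96 h at 37 °C, 5% CO2. CC50 = concentration reducing viability 50%.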
Background: Tetrazolium dyes change colour on reduction, which living cells bring about.

The test system of series [4] is Respiratory syncytial virus. Put plainly: Antiviral activity against Respiratory syncytial virus A2 infected in Vero-76 cells after 5 days by plaque reduction assay. The series is classed as functional, organism-based. The note with it: human respiratory syncytial virus, A2, Vero 76, 120 h.
Another series deals with Vaccinia virus. Put plainly: Antiviral activity against Vaccinia virus after 3 days by plaque reduction assay. The class given is functional, organism-based. The following applies: Orthopoxvirus vaccinia.
Another series concerns Coxsackievirus B2. Put plainly: Antiviral activity against Coxsackie virus type B2 virus infected in african green monkey Vero-76 cells after 3 days by plaque reduction assay. The series is classed as functional, organism-based. The following applies: Enterovirus B, Vero 76, 72 h. The method, boiled down: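 Vero 76 cells seeded at 2 × 10^5 cells/well, grown overnight to confluence at 37 °C in 5% CO2, then infected at 50–100 PFU/well. Unadsorbed virus removed. Overlay of DMEM with 1% inactivated FCS and 0.75% methylcellulose, with or without serial compound dilutions. After 3 days at 37 °C, fixed and stained with crystal violet in PBS/50% ethanol; plaques counted. EC50 is the concentration reducing plaque number by 50%.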

For the next series, the system named is Yellow fever virus. The series can be described thus: Antiviral activity against Yellow fever virus infected in BHK-21 cells assessed as inhibition of virus-induced cytopathicity after 3 to 4 days by MTT assay. The series is classed as functional, organism-based. On the technique in general: Protection from cytopathic effect is a common read-out in antiviral testing.

For the next series, the system named is Human alphaherpesvirus 1. Put plainly: Antiviral activity against HSV1 infected in Vero-76 cells after 3 days by plaque reduction assay. The series is classed as functional, organism-based. The note with it: Human alphaherpesvirus 1, Vero 76, 72 h.
A further series deals with Poliovirus 1. Put plainly: Antiviral activity against Human poliovirus 1 strain Sabin after 2 days by plaque reduction assay. The class given is functional. The following applies: for EC50: Enterovirus C, 48 h.
Series [5] relates to Human immunodeficiency virus 1. Put plainly: Antiviral activity against HIV1 infected in human MT4 cells assessed as inhibition of virus-induced cytopathicity after 4 days by MTT assay. The class given is functional, organism-based.
For another series, the system named is Vero. The series can be described thus: Cytotoxicity against african green monkey Vero 76 cells by crystal violet staining. The note with it: chlorocebus sabaeus, vero. The class given is cell-based. Summed up:
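Mock-infected Vero 76 seeded at 4 × 10^5 cells/mL, run in parallel with plaque assays, with or without serial compound dilutions. Cell number of monolayers determined by crystal violet staining. CC50 = concentration reducing viable cell number 50%.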

Series [6] is described as follows: Cytotoxicity against hamster BHK21 cells assessed as reduction in cell viability after 48 to 96 hrs by MTT assay. The class given is cell-based, Mesocricetus auratus, BHK-21. The following applies: bhk-21. Summed up:
as §1

Series [7] has as its system Mammalian orthoreovirus 1. The series can be described thus: Antiviral activity against Reovirus-1 infected in BHK-21 cells assessed as inhibition of virus-induced cytopathicity after 3 to 4 days by MTT assay. The series is classed as functional, organism-based. The note with it: Mammalian orthoreovirus 1, BHK-21. Summed up: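 BHK-21 cells seeded at 5 × 10^4 cells/well, grown overnight to confluent monolayers at 37 °C in 5% CO2, then infected at m.o.i. 0.01 in serum-free medium. One hour later, MEM Earle's with 1% final inactivated FCS added, with or without serial compound dilutions. Viability read by MTT after 3–4 days at 37 °C. EC50 is the concentration giving 50% protection from cytopathogenicity.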

The structures appear in SMILES notation. Activity calls are given as the source filed them.

By EC50 is commonly meant the concentration that produces a half-maximal response. One may read the CC50 as the concentration that lowers cell viability or growth by half.

On to `FC(F)(F)c1cccc(N/N=N/c2ccccc2)c1`, for which the 50% effective concentration (EC50) in series [1] was above 100000 nM; in [4], 3 µM; with Coxsackievirus B2 it was 8 µM; in the series on Yellow fever virus it was at least 100 µM; in the series with Human alphaherpesvirus 1, above 15 µM; with Poliovirus 1 it was above 15 µM. Also, the EC50 in series [7] was above 100 µM. Besides, the outcome (in [2]; with Vaccinia virus) was inactive. In addition, the CC50 with MT4 is above 100 µM; in series [3], above 100 µM; with Vero it was 15 µM; in series [6] it was above 100 µM. In addition, the inhibition entry in series [5] is “inactive”.
With `NCCCC[C@H](N)C(=O)Nc1cccc(-c2ccc(NC(=O)Nc3nc4ccccc4s3)nc2)c1`, in [1], the 50% effective concentration (EC50) was determined as 600 nM.
`c1ccc(/N=N/c2ccc(NC[C@@H]3CCCN4CCCC[C@H]34)c3c2CCCC3)cc1`: the EC50 in [1] was 30000 nM; in [4], above 80 µM; in the series on Coxsackievirus B2 it was above 80 µM; in the series on Yellow fever virus, at least 100 µM; in the series with Human alphaherpesvirus 1, above 80 µM; in series [7], above 100 µM. The result (in series [2]; with Vaccinia virus; with Poliovirus 1) was inactive. Further, the CC50 in the series on MT4 is 100 µM; in series [3] it was above 100 µM; in the series on Vero, 80 µM; in series [6], above 100 µM. Moreover, in series [5], the inhibition entry is “inactive”.
As to `Cn1c2cc(N3CCN(c4ccccn4)CC3)c(N)cc2c(=O)c2c(O)cc(O)cc21`, the EC50 in series [1] was found to be 600 nM.
In the case of `Fc1ccc(F)c(/N=N/Nc2ccccc2)c1`, the EC50 in series [1] is above 100000 nM; in series [4], 10 µM; in the series on Coxsackievirus B2, 12 µM; in the series on Yellow fever virus, above 100 µM; in the series with Human alphaherpesvirus 1, 55 µM; in the series on Poliovirus 1 it was above 80 µM. Besides, the EC50 in series [7] was above 100 µM. For the same molecule, the outcome (in series [2]; in the series with Vaccinia virus) was inactive. Besides, the CC50 with MT4 was 100 µM; in [3] it was above 100 µM; in the series with Vero, 80 µM; in series [6], above 100 µM. Further, in [5], the inhibition entry was “inactive”.
Take `CCCN(CCC)CCSc1n[nH]c2c3ccccc3nc-2n1`: the EC50 in series [1] was 30 nM.
In the case of `Fc1ccc(F)c(/N=N/Nc2cc(F)ccc2F)c1`, the EC50 in series [1] was above 100000 nM; in [4] it was 8 µM; in the series on Coxsackievirus B2, 50 µM; in the series on Yellow fever virus it was above 100 µM; in the series with Human alphaherpesvirus 1, above 100 µM; in the series with Poliovirus 1, above 100 µM. Besides, in [7], the EC50 is above 100 µM. Further, the result (in series [2]; with Vaccinia virus) was inactive. Further, the CC50 in the series on MT4 was at least 100 µM; in series [3], above 100 µM; with Vero, at least 100 µM; in series [6], above 100 µM. Also, the inhibition entry in series [5] is “inactive”.
With `CN(C)CCCNc1ccc(/N=N/c2ccccc2)cc1`, the EC50 in series [1] was 1600 nM; in series [4], 25 µM; with Coxsackievirus B2, above 30 µM; in the series with Yellow fever virus, at least 31 µM; in the series with Human alphaherpesvirus 1 it was above 30 µM; in [7], above 31 µM. In addition, the outcome (in [2]; with Vaccinia virus; in the series on Poliovirus 1) was inactive. The cytotoxic concentration (CC50) in the series with MT4 was 17 µM; in series [3] it was 58 µM; with Vero it was 30 µM; in series [6], 31 µM. Further, in [5], the inhibition result was “inactive”.
In the case of `Brc1ccc(Cn2ccc3nc(-c4ccccc4)nc-3c2)cc1`, the concentration giving a half-maximal response (EC50) in series [1] turned out to be 30 nM.
As to `COc1c(C)c2c(c(O)c1C/C=C(\C)CCC(=O)O)C(=O)OC2` [MYCOPHENOLIC ACID], the 50% effective concentration (EC50) is above 42000 nM in series [1]; 0.6 µM in series [4]; above 13 µM with Coxsackievirus B2; above 100 µM in the series with Yellow fever virus; above 13 µM in the series with Human alphaherpesvirus 1; above 13 µM with Poliovirus 1. Further, the 50% effective concentration (EC50) in series [7] was above 100 µM. The CC50 was 0.2 µM with MT4, 42 µM in series [3], at least 13 µM with Vero and above 100 µM in [6].
Regarding `O=c1cnn([C@@H]2O[C@H](CO)[C@@H](O)[C@H]2O)c(=O)[nH]1` [6-AZAURIDINE], the EC50 in [1] was above 100000 nM; in the series with Coxsackievirus B2, above 20 µM; with Human alphaherpesvirus 1, above 20 µM; in the series with Poliovirus 1, above 20 µM; in series [7] it was above 100 µM. In addition, the results for the CC50 (in [3]; in the series on Vero; in series [6]) were above 100 µM, 20 µM and above 100 µM, respectively.
`c1ccc(/N=N/Nc2ccccc2)cc1`: the EC50 in [1] was above 100000 nM; in series [4], at least 90 µM; in the series with Coxsackievirus B2, above 90 µM; in the series on Yellow fever virus it was above 100 µM; in the series on Human alphaherpesvirus 1, above 90 µM; with Poliovirus 1, above 90 µM. In [7], the EC50 is above 100 µM. In addition, the outcome (in [2]; with Vaccinia virus) was inactive. Besides, the inhibition entry in series [5] is “inactive”.
Regarding `Brc1ccc(/N=N/N2CCCCC2)cc1`, the result (in [2]; in the series on Vaccinia virus) was inactive. The CC50 (with MT4; in series [3]; in the series with Vero; in [6]) was above 100 µM each time. In addition, the EC50 in series [4] was 73 µM; in the series on Coxsackievirus B2, 25 µM; with Yellow fever virus, above 100 µM; in the series with Human alphaherpesvirus 1, above 100 µM; with Poliovirus 1 it was above 100 µM; in series [7], above 100 µM. The inhibition entry in series [5] was “inactive”.
`FC(F)(F)c1cccc(/N=N/N2CCCC2)c1`: the outcome (in series [2]; with Vaccinia virus) was inactive. Besides, the CC50 (in the series on MT4; in series [3]; with Vero; in series [6]) was above 100 µM in each case. In addition, the EC50 (in series [4]; in the series with Coxsackievirus B2; in the series with Yellow fever virus; in the series with Human alphaherpesvirus 1; in the series with Poliovirus 1; in [7]) was above 100 µM throughout. In series [5], the inhibition result was “inactive”.
Take `c1ccc(/N=N/N2CCN(c3ccccc3)CC2)cc1`: the outcome (in series [2]; with Vaccinia virus) was inactive. The CC50 is 33 µM in the series with MT4, above 100 µM in [3], at least 100 µM in the series with Vero and above 100 µM in series [6]. Besides, the half-maximal effective concentration (EC50) in series [4] is 8 µM; in the series with Coxsackievirus B2 it was above 100 µM; with Yellow fever virus, above 100 µM; with Human alphaherpesvirus 1, above 100 µM; with Poliovirus 1, above 100 µM; in series [7], above 100 µM. In series [5], the inhibition entry is “inactive”.
In the case of `Fc1ccc(F)c(/N=N/N2CCCC2)c1`, the outcome (in series [2]; in the series on Vaccinia virus) was inactive. The CC50 (in the series on MT4; in [3]; in the series with Vero; in series [6]) was above 100 µM throughout. Also, the EC50 is above 100 µM in [4]; 35 µM in the series on Coxsackievirus B2; above 100 µM in the series with Yellow fever virus; above 100 µM in the series on Human alphaherpesvirus 1; 44 µM in the series with Poliovirus 1; above 100 µM in [7]. Further, the inhibition entry in series [5] was “inactive”.
As to `Clc1cccc(/N=N/N2CCCC2)c1`, the result (in series [2]; with Vaccinia virus) was inactive. Moreover, the CC50 in the series with MT4 was above 100 µM; in series [3], above 100 µM; in the series on Vero, at least 100 µM; in [6] it was above 100 µM. Besides, the concentration giving a half-maximal response (EC50) in series [4] was above 100 µM; in the series on Coxsackievirus B2, above 100 µM; with Yellow fever virus, above 100 µM; in the series on Human alphaherpesvirus 1 it was above 100 µM; in the series with Poliovirus 1 it was at least 100 µM; in series [7], above 100 µM. Moreover, in [5], the inhibition entry was “inactive”.

Values taken from ChEMBL document CHEMBL1154067, “Antiviral and cytotoxic activities of aminoarylazo compounds and aryltriazene derivatives” (Bioorg Med Chem, 2009).
